Assay [1] addresses integrin CD11b/CD18 (Homo sapiens, UniProt P11215). The assay can be described thus: adhesion of K562 CD11b/CD18 cells to immobilized Fibrinogen. In kind it is cell-based. The following applies: for EC50: read-out: EC50 (Effective Concentration for 50% increase in cell adhesion), K562 CD11b/CD18 cells, ligand Fg, NB=No increase in binding of K562 CD11b/CD18 cells to ligand Fg. In a few lines: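 K562 cells stably transfected with wild-type integrin CD11b/CD18. Adhesion to immobilized ligand is measured in the presence of test compound. Secondary validation used two ligands, Fg and iC3b. For the analogue series, EC50 (μM) was derived from the increase in adhesion to Fg; absence of any increase was reported as no binding.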

The target in assay [2] is recombinant αA-domain of CD11b/CD18 (Homo sapiens, UniProt P11215). The assay can be described thus: binding of purified recombinant αA-domain to immobilized Fg. The following applies: in words.
Assay [3] concerns the target integrin CD11a/CD18 (Homo sapiens, UniProt P20701). The assay is described as follows: adhesion of K562 CD11a/CD18 cells to immobilized ICAM-1. In kind it is cell-based. The following applies: for selectivity for integrin CD11b/CD18 over CD11a/CD18: K562 CD11b/CD18 vs K562 CD11a/CD18 cell adhesion. In a few lines: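 K562 cells stably transfected with wild-type integrin CD11a/CD18. Test compound obtained as pure powder and assessed for its ability to increase adhesion of these cells to immobilized ICAM-1. This is compared with adhesion of K562 CD11b/CD18 cells to judge selectivity.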

The source of these data is PMC2818319 (Bioorganic & medicinal chemistry letters, 2009).

Structures are written as SMILES.

Take `CCOC(=O)CN1C(=O)S/C(=C\c2ccc(-c3ccccc3)o2)C1=O` [compound 6]: the “ligand efficiency (BEI)” value in assay [1] was 14. Besides, the “binding of αA-domain to immobilized Fg” value in assay [2] is “increasing its binding to immobilized Fg”. In addition, in assay [3], the “selectivity for integrin CD11b/CD18 over CD11a/CD18” value is reported as “high selectivity”. The “increase of K562 CD11a/CD18 cell adhesion to ICAM-1” value in assay [3] (in words) was “no appreciable binding”.
For the compound `CCOC(=O)CN1C(=O)S/C(=C\c2ccc(-c3ccc(Cl)cc3Cl)o2)C1=O` [compound 2], the “level of K562 CD11b/CD18 cell-adhesion in secondary assays” value in assay [1] (ligands Fg and iC3b) is “high levels”. The “selectivity for integrin CD11b/CD18 over CD11a/CD18” value in assay [3] is given as “two-fold higher selectivity”.
Consider `COC(=O)CN1C(=O)S/C(=C\c2ccc(-c3ccc(C(=O)O)cc3)o2)C1=O` [compound 12], for which the EC50 in assay [1] was greater than 50 µM.
The same measure, in the same setting: next, `NS(=O)(=O)c1ccc(N2C(=O)S/C(=C\c3ccc(Cc4ccccc4)o3)C2=O)cc1` [compound 22]: greater than 50 µM; `COC(=O)CN1C(=O)S/C(=C\c2ccc(Sc3ccccc3)o2)C1=O` [compound 5]: greater than 50 µM.
On to `COC(=O)C(C)N1C(=O)S/C(=C\c2ccc(-c3ccc(Cl)cc3Cl)o2)C1=O` (stereo not shown) [compound 13], for which the “agonist activity in words” value in assay [1] (K562 CD11b/CD18 cell adhesion) is “inactive”. The EC50 in assay [1] is greater than 50 µM.
Regarding `CCOC(=O)CN1C(=O)S/C(=C\c2ccc(N3CCOCC3)o2)C1=O` [compound 3], the EC50 in assay [1] was greater than 50 µM.
Still for that read-out and setting: next, `CCOC(=O)CN1C(=O)S/C(=C\c2ccc(-c3ccc(C(=O)O)cc3C)o2)C1=O` [compound 11]: greater than 50 µM.
